Shown is part of a subset that was picked to be rich in hits.
E coli RNAP: E. coli RNAP inhibitors, biochemical | DNA-directed RNA polymerase subunit beta (Escherichia coli (strain K12)), P0A8V2 | E. coli RNA polymerase, fluorescence transcription assay | inhibition, %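 (tested at 10 µM)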 | 0.2% of 62,000 active; in the data active = inhibition above about 20%
Target sequence (P0A8V2 whole entry, looked up): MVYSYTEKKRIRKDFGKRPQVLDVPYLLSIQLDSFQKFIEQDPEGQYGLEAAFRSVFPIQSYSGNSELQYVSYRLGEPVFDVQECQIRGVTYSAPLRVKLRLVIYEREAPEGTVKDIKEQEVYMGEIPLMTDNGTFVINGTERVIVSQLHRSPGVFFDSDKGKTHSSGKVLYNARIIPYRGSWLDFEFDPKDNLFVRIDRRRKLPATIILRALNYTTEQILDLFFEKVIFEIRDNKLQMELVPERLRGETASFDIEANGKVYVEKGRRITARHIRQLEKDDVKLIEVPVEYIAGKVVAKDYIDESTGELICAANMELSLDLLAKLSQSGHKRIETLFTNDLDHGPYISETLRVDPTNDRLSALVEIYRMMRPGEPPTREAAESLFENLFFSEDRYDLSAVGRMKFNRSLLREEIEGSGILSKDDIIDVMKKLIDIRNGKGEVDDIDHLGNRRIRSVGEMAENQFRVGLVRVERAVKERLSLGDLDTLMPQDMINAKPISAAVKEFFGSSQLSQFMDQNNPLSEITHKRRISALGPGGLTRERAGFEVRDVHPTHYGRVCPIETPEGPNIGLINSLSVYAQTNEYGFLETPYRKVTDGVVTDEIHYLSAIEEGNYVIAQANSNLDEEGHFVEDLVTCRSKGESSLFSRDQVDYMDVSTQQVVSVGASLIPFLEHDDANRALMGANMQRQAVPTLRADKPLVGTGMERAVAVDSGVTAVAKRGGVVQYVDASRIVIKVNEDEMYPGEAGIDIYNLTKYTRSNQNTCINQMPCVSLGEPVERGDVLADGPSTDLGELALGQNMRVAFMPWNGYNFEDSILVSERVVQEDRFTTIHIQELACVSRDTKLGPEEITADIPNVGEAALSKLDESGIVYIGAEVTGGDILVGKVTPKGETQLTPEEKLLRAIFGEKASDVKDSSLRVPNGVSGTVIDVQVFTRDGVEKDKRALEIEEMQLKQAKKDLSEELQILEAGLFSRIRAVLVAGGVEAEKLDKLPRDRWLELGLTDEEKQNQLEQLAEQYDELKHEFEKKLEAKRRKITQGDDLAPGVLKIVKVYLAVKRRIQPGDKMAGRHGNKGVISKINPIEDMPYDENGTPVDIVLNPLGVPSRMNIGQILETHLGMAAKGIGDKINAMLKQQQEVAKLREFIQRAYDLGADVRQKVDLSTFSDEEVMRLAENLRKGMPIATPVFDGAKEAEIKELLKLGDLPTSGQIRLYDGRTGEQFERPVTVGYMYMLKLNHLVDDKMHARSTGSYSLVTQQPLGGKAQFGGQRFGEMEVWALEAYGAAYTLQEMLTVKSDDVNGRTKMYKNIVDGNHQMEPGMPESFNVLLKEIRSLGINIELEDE
MMP-13 inhibitor: human MMP13 inhibitors, primary screen, biochemical, FRET peptide cleavage | Collagenase 3 (Homo sapiens), P45452 | MMP-13 fTHP FRET cleavage, Mca fluorescence | inhibition, % at 4 µM | 0.07% of 65,000 active;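 active = inhibition above the mean of compound-free control plate wells plus 3 SD, cut at about 14% in these data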
Ecoli WT expand: growth inhibitors of wild-type E. coli, primary screen, strain BW25113, expanded library, OD600; OD600 absorbance; growth inhibition, % at 100 µM; 0.15% of 98,000 active;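 active = growth inhibition above about 50% at one test dose, limit read from the data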;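 also: growth measured after 20 h incubation at 37 °C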
HePTP inhibitor: inhibitors of human HePTP phosphatase, primary screen, biochemical, absorbance, leukemia target; recombinant HePTP phosphatase activity, OD absorbance; inhibition, % at 20 µM; 0.64% of 110,000 active; in the data active = inhibition above about 50%
tolC growth inh: growth inhibitors of E. coli tolC mutant, primary screen, strain BW25113 ΔtolC::kan, 384-well; growth inhibition, % at 10 µM (by protocol); 2.2% of 65,000 active; OD615; AID 573, 2007;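 active = growth inhibition at or above a cutoff equal to the mean over every tested compound plus 3 SD, cut at about 60% in these data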;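 also: growth measured after 20 h incubation at 37 °C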
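Test system: tolC-deleted E. coli BW25113; medium: LB with kanamycin 50 µg/mL; compound: single-point testing at 10 µM; incubation: 20 h compound exposure of bacteria at 37 °C; signal: OD at 615 nm; evaluation: growth inhibition in percent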
AP complement: alternative complement pathway inhibitors, primary screen, biochemical, ELISA, human serum, orthogonally pooled compounds; AID 1235, 2008; inhibition, % at 5 µM; 0.08% of 62,000 active; LPS-coated ELISA, C3 deposition; tested in compound mixtures;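 active = inhibition above 30% in each of the two pooled mixtures holding the compound, so the lower value exceeds 30%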
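Test system: human serum complement alternative pathway, C3 deposition onto LPS / Medium: Mg2+-EGTA GVB++ buffer containing human serum at 1:15 dilution / Probe or stimulus: Plate-bound LPS / Times: 1 h at 37 °C / Signal: ELISA with HRP anti-human C3 antibody, TMB substrate, absorbance 450 nm / Measure: percent inhibition / Repeats: two pool placements per compound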
Hits are given with their value; . = inactive; / = no result given; ! = a repeat was not active.

SMILES | E coli RNAP | MMP-13 inhibitor | Ecoli WT expand | HePTP inhibitor | tolC growth inh | AP complement
Cc1ccc(NC(=O)CSC2=C(C#N)C(c3ccco3)C3=C(CC(C)(C)CC3=O)N2)cc1 (stereo unspecified) | . | . | . | . | 69 | .
CCOc1ccc(C(=O)Nc2ccc(-c3nc4ccccc4o3)c(O)c2)cc1[N+](=O)[O-] | / | / | / | 104 | / | /
O=C(N/N=C/c1ccc([N+](=O)[O-])o1)c1cc(-c2ccncc2)nc2ccccc12 | / | / | . | / | / | /
Oc1c(Br)cc(Br)cc1/C=N/c1nc2c(s1)CCCC2 | / | / | 67 | / | / | /
Cc1cccc(/C=C2\C(=O)NC(=O)N(c3ccc(Br)c(C)c3)C2=O)c1 | / | / | / | . | / | /
CC(=O)NC(=O)c1ccccc1OCC(=O)c1ccc(Br)cc1 | / | / | / | 54.9 | / | /
COc1ccc([N+](=O)[O-])cc1N(CC(O)CN1CCOCC1)S(=O)(=O)c1ccc(C)cc1 (stereo unspecified) | / | / | / | . | / | /
CCOc1ccccc1NC(=O)COc1ccccc1 | / | / | / | . | / | /
CC(C)C(NC(=O)c1ccc(N(C)S(=O)(=O)c2ccccc2)cc1)C(C)C | / | / | / | . | / | /
CCOc1ccc(C(=O)Nc2ccc(NC(=O)c3ccco3)c(OC)c2)cc1[N+](=O)[O-] | / | / | / | 104 | / | /
Cc1ccc(-c2csc(NC(=O)C3CCCCC3C(=O)O)n2)c(C)c1 (stereo unspecified) | / | / | / | . | / | /
CC(C)(C)c1ccc(-c2nnc(SCCC#N)n2C2CCCC2)cc1 | . | . | . | . | 61 | .
C(=C\c1ccccc1)/CSc1nnc(-c2ccccn2)n1Cc1ccco1 | . | . | . | . | 93 | .
C=CCc1cccc2cc(C(=O)Nc3ccc(S(=O)(=O)Nc4nnc(CC)s4)cc3)c(=O)oc12 | / | / | / | 103 | / | /
O=[N+]([O-])c1ccc(N2CCOCC2)cc1Sc1cccc2cccnc12 | / | / | / | . | / | /
Cc1ccc(C)c(Cn2nnc3c(=O)[nH]c(C4CCN(C(=O)c5cccs5)CC4)nc32)c1 | . | . | . | . | 64 | .
O=C(CSc1nnc(-c2ccc(Br)cc2)n1C1CCCCC1)N1CCCC1 | . | . | . | . | . | .
CCSc1nnc(NC(=O)c2ccccn2)s1 | . | . | 63 | . | 100 | .
CCOc1cc(S(=O)(=O)N2CCN(Cc3ccccc3)CC2)ccc1Br | . | . | . | . | 63.8 | .
O=c1c2c(nc3cc(-c4ccc(Cl)cc4)[nH]n13)CCS2 | / | / | / | 95.7 | / | /
Cc1ccc(C23CC4CC(CC(C(=O)O)(C4)C2)C3)cc1 | / | / | / | . | / | /
COc1ccc(N2C(=O)NC(=O)/C(=C\C=C\c3ccccc3[N+](=O)[O-])C2=O)cc1 | / | / | / | . | / | /
CCOC(=O)c1nnn(-c2nc(OC)nc(N3CCCCC3)n2)c1-c1ccccc1 | / | / | . | / | / | /
CC(C)c1ccc(-c2noc(C3CCCN(C(=O)c4ccc(F)cc4F)C3)n2)cc1 (stereo unspecified) | / | . | . | . | 68 | .
COc1ccc(CN2CCN(C(=O)c3ccccc3F)CC2)cc1Br | / | / | / | . | / | /
SMILES | E coli RNAP | MMP-13 inhibitor | Ecoli WT expand | HePTP inhibitor | tolC growth inh | AP complement
CCOC(=O)c1cc2n(c1N(C(C)=O)C(C)=O)-c1ccccc1C2=O | / | / | / | . | / | /
Cc1ccccc1OCCc1c(C)n[nH]c1C | / | / | / | . | / | /
C=CCNC(=O)C(=O)Nc1ccccc1C | / | / | / | . | / | /
Clc1cccc(CSc2nnc(-c3cccnc3)n2Cc2ccco2)c1 | . | . | . | . | / | 37
CCOC(=O)c1c(C)[nH]c(C)c1C(=O)COC(=O)[C@@H](NC(=O)c1ccccc1OCC)C(C)C | / | / | . | / | / | /
CCOc1ccc(N2C(=O)NC(=O)/C(=C\c3ccc(-c4ccccc4C(=O)O)o3)C2=O)cc1 | / | / | / | . | / | /
CC1(C)CC(=O)CC(C)(C)N1OC(=O)c1ccncc1 | . | . | . | . | . | .
COc1ccc(Cc2nc(-c3ccc(Cl)cc3)no2)cc1 | . | . | . | . | . | .
O=C(COc1ccccc1)Nc1cccc([N+](=O)[O-])c1 | / | / | / | . | / | /
Cc1cc(N2C(=O)NC(=O)/C(=C\c3ccco3)C2=O)ccc1Br | / | / | / | 80 | / | /
O=C(N/N=C/C1CCCCC1)c1ccccn1 | / | / | . | / | / | /
N#Cc1c(NC(=O)c2ccc(Br)o2)n(-c2ccccc2)c2nc3ccccc3nc12 | . | . | / | . | 62 | .
O=C(N/N=C\c1cc(Br)cc(I)c1O)c1ccc([N+](=O)[O-])cc1 | / | / | / | . | / | /
CCCCC(=O)Nc1cccc(-c2nnc(-c3ccccc3)o2)c1 | . | . | . | . | 67.8 | .
CCC(Oc1ccccc1)C(=O)Nc1ccc(-c2nnc(-c3ccco3)o2)cc1 (stereo unspecified) | . | . | . | . | 66 | .
c1ccc(-c2nn3c(C4CCCCC4)nnc3s2)nc1 | . | . | . | . | . | .
COc1cc(/C=C2/SC(=S)N(c3ccccc3)C2=O)ccc1OC(=O)c1cccc(C)c1 | / | / | / | . | / | /
CCCCn1c(NC(=O)c2ccc(F)cc2)c(C#N)c2nc3ccccc3nc21 | . | . | / | . | 88 | .
CCN1C(=O)/C(=C/c2c(F)cccc2Cl)SC1=S | / | / | / | . | / | /
O=[N+]([O-])c1ccc(C2Nc3c(cccc3[N+](=O)[O-])C3C=CCC32)cc1 (stereo unspecified) | / | / | / | . | / | /
O=C(Nc1ccccc1)c1cc(N2CCOCC2)nc2ccccc12 | . | . | . | . | . | /
CCOc1ccc(N2C(=O)NC(=O)/C(=C\c3ccc(Br)o3)C2=O)cc1 | / | / | / | 93 | / | /
Fc1ccc(NC(=S)Nc2ccccn2)cc1 | / | / | / | . | / | /
CCC1CCCCN1S(=O)(=O)c1ccc2c(c1)CCN2C(=O)C1CCC1 (stereo unspecified) | . | . | . | . | 84 | .
COc1ccccc1C(=O)N[C@H](C)c1ccccc1 | / | / | / | . | / | /
SMILES | E coli RNAP | MMP-13 inhibitor | Ecoli WT expand | HePTP inhibitor | tolC growth inh | AP complement
Cc1ccc(-n2[nH]c(=O)c(/C=c3/c(C)c(C#N)c4nc5ccccc5n4c3=O)c2O)cc1C | / | / | / | 102 | / | /
CC(=O)Nc1ccc(C(=O)OCCC(C)C)cc1 | 68 | . | . | . | . | .
O=C(O/N=C(/c1ccncc1)c1ccc([N+](=O)[O-])cc1)c1ccccc1F | / | / | / | . | / | /
O=C1NN(c2ccccc2)C(=O)/C1=C/c1ccc(Br)o1 | / | / | / | 102 | / | /
CC(C)c1ccc(/C=C/C(=O)Nc2ccc(C(N)=O)cc2)cc1 | / | / | / | 103.6 | / | /
C=C(C)CNC(=S)Nc1ccccn1 | / | / | / | 103 | / | /
COc1ccccc1N(CC(=O)NC(C)c1ccccc1)S(=O)(=O)c1ccccc1 (stereo unspecified) | / | / | / | . | / | /

Bioassay records (PubChem)
